Data reported in ChEMBL document CHEMBL3045825, “Synthesis, fungicidal activity, and structure-activity relationship of 2-oxo- and 2-hydroxycycloalkylsulfonamides” (J Agric Food Chem, 2010).
In brackets after ≈: the same amount, converted by molar mass.

Tests used:
Botrytis cinerea [1] = assay: Fungicidal activity against Botryotinia fuckeliana assessed as inhibition spore germination; type: functional, organism-based
Outline: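 Conidial germination on microscope slides: B. cinerea conidia about 2×10⁵ spores/mL in 0.05% Tween 80; acetone stock (5000 μg/mL) diluted in suspension to final 200, 50, 12.5, 3.12, 0.78 μg/mL. 30 μL on concave slide, humid chamber 23 °C, 100% RH, 8 h; germinated conidia counted in five fields. Three replicates; procymidone positive control.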

Botrytis cinerea [2] = assay: Fungicidal activity against Botryotinia fuckeliana grown on compound pre-treated cucumber leaves assessed as control efficiency against gray mold disease on leaves at 31.25 ug/mL; type: functional
Outline: (§1)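 Cucumber leaves sprayed with formulation diluted in water (500, 125, 31.25 μg/mL), air-dried, then upper surface inoculated with 6 mm plugs of B. cinerea Pers. maintained on PDA. Disease spot diameter measured; control efficiency from inhibition-rate equation. Procedure repeated 3 times, 9 replicates; procymidone and pyrimethanil (95%) positive controls.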

Botrytis cinerea [3] = assay: Fungicidal activity against Botryotinia fuckeliana assessed as inhibition of mycelial growth; type: functional, organism-based
Botrytis cinerea [4] = assay: Fungicidal activity against Botryotinia fuckeliana grown on compound pre-treated cucumber leaves assessed as control efficiency against gray mold disease on leaves at 500 ug/mL; type: functional; outline: as §1
Botrytis cinerea [5] = assay: Potency index, ratio of EC80 for procymidone to EC80 for test compound against Botryotinia fuckeliana assessed as inhibition of mycelial growth; type: functional
Botrytis cinerea [6] = assay: Fungicidal activity against Botryotinia fuckeliana grown on compound pre-treated cucumber leaves assessed as control efficiency against gray mold disease on leaves at 125 ug/mL; type: functional; outline: as §1

Row | SMILES | EC50 (Botrytis cinerea [1]) | EC80 (Botrytis cinerea [1]) | Efficacy (Botrytis cinerea [2]) | EC50 (Botrytis cinerea [3]) | EC80 (Botrytis cinerea [3]) | Efficacy (Botrytis cinerea [4]) | Ratio (Botrytis cinerea [5]) | Efficacy (Botrytis cinerea [6])
1 | O=C1CCCCCCC1S(=O)(=O)Nc1ccc(Cl)cc1C(F)(F)F (configuration not stated) | 19 µg/mL (≈ 49.4 µM) | 549 µg/mL (≈ 1430 µM) | 64.79% | 1.22 µg/mL (≈ 3.18 µM) | 2.88 µg/mL (≈ 7.5 µM) | 67.72% | 1.03 | 67.14%
2 | O=C1CCCCC1S(=O)(=O)Nc1ccc(Cl)cc1C(F)(F)F (configuration not stated) | 4.21 µg/mL (≈ 11.8 µM) | 124 µg/mL (≈ 349 µM) | 16.08% | 2.16 µg/mL (≈ 6.07 µM) | 5.2 µg/mL (≈ 14.6 µM) | 28.99% |  | 20.78%
3 | O=C1CCCCCCCCCCC1S(=O)(=O)Nc1ccc(Cl)cc1C(F)(F)F (configuration not stated) | 3.24 µg/mL (≈ 7.36 µM) | 115 µg/mL (≈ 260 µM) | 82.98% | 1.94 µg/mL (≈ 4.41 µM) | 39.8 µg/mL (≈ 90.5 µM) | 97.07% |  | 95.6%
4 | O=C1CCCC1S(=O)(=O)Nc1ccc(Cl)cc1C(F)(F)F (configuration not stated) | 4.21 µg/mL (≈ 12.3 µM) | 227 µg/mL (≈ 663 µM) | 60.68% | 2.5 µg/mL (≈ 7.32 µM) | 15.1 µg/mL (≈ 44.1 µM) | 74.77% |  | 72.42%
5 | Cc1ccc(NS(=O)(=O)C2CCCCC2O)cc1 (configuration not stated) |  |  |  | 18 µg/mL (≈ 66.9 µM) | 65.4 µg/mL (≈ 243 µM) |  |  | 
6 | O=S(=O)(Nc1ccc(Cl)cc1Cl)C1CCCCC1O (configuration not stated) |  |  |  | 53.2 µg/mL (≈ 164 µM) | 518 µg/mL (≈ 1600 µM) |  |  | 
7 | O=S(=O)(Nc1ccc(Cl)cc1C(F)(F)F)C1CCCCCCC1O (configuration not stated) | 23.6 µg/mL (≈ 61.2 µM) | 693 µg/mL (≈ 1800 µM) | 91.49% | 1.09 µg/mL (≈ 2.83 µM) | 2.5 µg/mL (≈ 6.48 µM) | 94.42% | 1.18 | 93.55%
8 | O=S(=O)(Nc1ccc(Cl)cc1)C1CCCCC1O (configuration not stated) |  |  |  | 7.38 µg/mL (≈ 25.5 µM) | 86.5 µg/mL (≈ 298 µM) |  |  | 
9 | O=S(=O)(Nc1cc(C(F)(F)F)ccc1C(F)(F)F)C1CCCCC1O (configuration not stated) |  |  |  | 2.53 µg/mL (≈ 6.47 µM) | 16 µg/mL (≈ 40.9 µM) |  |  | 
10 | O=S(=O)(Nc1ccccc1)C1CCCCC1O (configuration not stated) |  |  |  | 22.9 µg/mL (≈ 89.7 µM) | 443 µg/mL (≈ 1740 µM) |  |  | 
11 | O=S(=O)(Nc1ccc(C(F)(F)F)cc1)C1CCCCC1O (configuration not stated) |  |  |  | 8.79 µg/mL (≈ 27.2 µM) | 65.9 µg/mL (≈ 204 µM) |  |  | 
12 | CC12CC1(C)C(=O)N(c1cc(Cl)cc(Cl)c1)C2=O (configuration not stated) [PROCYMIDONE] |  |  | 61.27% | 0.99 µg/mL (≈ 3.48 µM) | 2.96 µg/mL (≈ 10.4 µM) | 91.78% |  | 73.59%
13 | O=S(=O)(Nc1ccccc1Cl)C1CCCCC1O (configuration not stated) |  |  |  | 75.6 µg/mL (≈ 261 µM) | > 10000 µg/mL |  |  | 
14 | O=S(=O)(Nc1ccccc1Br)C1CCCCC1O (configuration not stated) |  |  |  | 11 µg/mL (≈ 32.9 µM) | 250 µg/mL (≈ 749 µM) |  |  | 
15 | O=S(=O)(Nc1ccc(Cl)c(Cl)c1)C1CCCCC1O (configuration not stated) |  |  |  | 7.8 µg/mL (≈ 24.1 µM) | 25.5 µg/mL (≈ 78.6 µM) |  |  | 
16 | Cc1ccc(NS(=O)(=O)C2CCCCC2O)c(C)c1 (configuration not stated) |  |  |  | 21.5 µg/mL (≈ 75.8 µM) | 332 µg/mL (≈ 1170 µM) |  |  | 
17 | O=S(=O)(Nc1ccccc1F)C1CCCCC1O (configuration not stated) |  |  |  | 24 µg/mL (≈ 87.8 µM) | 84.2 µg/mL (≈ 308 µM) |  |  | 
18 | O=S(=O)(Nc1ccc(Cl)cc1C(F)(F)F)C1CCCCC1O (configuration not stated) | 40.1 µg/mL (≈ 112 µM) | 260 µg/mL (≈ 727 µM) | 53.05% | 3.37 µg/mL (≈ 9.42 µM) | 14.3 µg/mL (≈ 39.9 µM) | 93.54% |  | 72.42%
19 | O=S(=O)(Nc1ccc(Cl)cc1C(F)(F)F)C1CCCC1O (configuration not stated) | 5.29 µg/mL (≈ 15.4 µM) | 43 µg/mL (≈ 125 µM) | 62.44% | 36.4 µg/mL (≈ 106 µM) | 64.4 µg/mL (≈ 187 µM) | 81.12% |  | 68.9%
20 | Cc1cc(C)nc(Nc2ccccc2)n1 [PYRIMETHANIL] |  |  | 76.53% |  |  | 100% |  | 82.98%
21 | O=C1CCCCCC1S(=O)(=O)Nc1ccc(Cl)cc1C(F)(F)F (configuration not stated) | 18.1 µg/mL (≈ 48.9 µM) | 388 µg/mL (≈ 1050 µM) | 11.97% | 0.8 µg/mL (≈ 2.16 µM) | 3.7 µg/mL (≈ 10 µM) | 49.53% |  | 21.95%
22 | CCc1cccc(C)c1NS(=O)(=O)C1CCCCC1O (configuration not stated) |  |  |  | 105 µg/mL (≈ 352 µM) | > 10000 µg/mL |  |  | 
23 | O=S(=O)(Nc1ccc(Br)cc1)C1CCCCC1O (configuration not stated) |  |  |  | 7.07 µg/mL (≈ 21.2 µM) | 21.4 µg/mL (≈ 64 µM) |  |  | 
24 | COc1ccc(OC)c(NS(=O)(=O)C2CCCCC2O)c1 (configuration not stated) |  |  |  | 22.3 µg/mL (≈ 70.7 µM) | 181 µg/mL (≈ 575 µM) |  |  | 
25 | O=S(=O)(Nc1ccc(Cl)cc1C(F)(F)F)C1CCCCCC1O (configuration not stated) | 77 µg/mL (≈ 207 µM) | > 1000 µg/mL | 74.77% | 0.85 µg/mL (≈ 2.29 µM) | 5.27 µg/mL (≈ 14.2 µM) | 95.01% |  | 92.67%
26 | O=S(=O)(Nc1cc(C(F)(F)F)cc(C(F)(F)F)c1)C1CCCCC1O (configuration not stated) |  |  |  | 4.44 µg/mL (≈ 11.3 µM) | 14.6 µg/mL (≈ 37.4 µM) |  |  | 
27 | Cc1cc(F)ccc1NS(=O)(=O)C1CCCCC1O (configuration not stated) |  |  |  | 34.1 µg/mL (≈ 119 µM) | 310 µg/mL (≈ 1080 µM) |  |  | 
28 | O=S(=O)(Nc1ccc(Cl)cc1C(F)(F)F)C1CCCCCCCCCCC1O (configuration not stated) | 420 µg/mL (≈ 950 µM) | > 1000 µg/mL | 8.45% | 5.72 µg/mL (≈ 12.9 µM) | 49.4 µg/mL (≈ 112 µM) | 26.06% |  | 15.49%
